Results as given in ChEMBL document CHEMBL3259808, “Optimization of antitrypanosomatid agents: identification of nonmutagenic drug candidates with in vivo activity” (J Med Chem, 2014).

These compounds were tested on Trypanosoma cruzi (assay: Antitrypanosomal activity against Trypanosoma cruzi Tulahuen 2 epimastigotes assessed as growth inhibition after 5 days). Conditions: not given.
Assay type: functional, organism-based
How it was run: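 Epimastigotes were grown axenically at 28 °C in BHI-tryptose with 5% FBS and seeded from a 5–7 day culture at 1 × 10⁶ cells/mL. Drug from a DMSO stock was added (final DMSO ≤0.4%; the control contained 0.4% DMSO). Duplicates were run. A600 was read at day 5, and % inhibition was calculated relative to day-0 and control readings. IC50 = concentration that halves the absorbance ratio.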

Row | IC50 | Structure (SMILES)
1 | > 25 µM | O=C1CS/C(=N\N=C\c2ccc([N+](=O)[O-])s2)N1c1ccccc1 (stereo in doubt; 13)

Same assay, conditions: Trypanosoma cruzi, Tulahuen 2, 120 h

Row | Structure (SMILES) | IC50
2 | C=CCN1C(=O)CS/C1=N/N=C\c1ccc(Cl)cc1 | > 25 µM
3 | C=CCN1C(=O)CS\C1=N/N=C\C=C\C=C\c1cccs1 | > 25 µM
4 | C=CCn1c(-c2ccccc2)cs/c1=N\N=C\c1ccco1 | > 25 µM
5 | C=CCN1C(=O)CS/C1=N\N=C\c1cccs1 | > 25 µM
6 | C=CCn1c(-c2ccc(Cl)cc2)cs/c1=N\N=C\c1ccc(Cl)cc1 | > 25 µM
7 | C=CCNC(=S)N/N=C/c1cc2ccccc2o1 | > 25 µM
8 | C=CCn1c(-c2ccc(Br)cc2)cs\c1=N/N=C/C=C/c1cccs1 | > 25 µM
9 | Cc1cs/c(=N\N=C\c2cccs2)n1-c1ccccc1 | > 25 µM
10 | C=CCN(C(C)=O)C1=NNC(c2ccc([N+](=O)[O-])s2)S1 (configuration not stated) | > 25 µM
11 | O=C1CS\C(=N/N=C\C=C\C=C\c2cccs2)N1c1ccccc1 | > 25 µM
12 | C=CCn1c(-c2ccc(OC)cc2)cs\c1=N/N=C/C=C/c1cccs1 | > 25 µM
13 | C=CCn1c(C)cs\c1=N/N=C/C=C/c1ccccc1 | > 25 µM
14 | O=C1CS\C(=N/N=C/C=C/c2ccco2)N1c1ccccc1 | > 25 µM
15 | C=CCn1c(-c2ccccc2)cs\c1=N/N=C/C=C/c1cccs1 | > 25 µM
16 | C=CCn1c(-c2ccc([N+](=O)[O-])cc2)cs\c1=N/N=C/C=C/c1cccs1 | > 25 µM
17 | C=CCN(C(C)=O)C1=NNC(c2cccs2)S1 (configuration not stated) | > 25 µM
18 | O=[N+]([O-])c1ccc(/C=N/N=c2\scc(-c3ccccc3)n2-c2ccccc2)s1 | > 25 µM
19 | C=CCn1c(C)cs/c1=N\N=C\c1ccc(S(=O)(=O)O)o1 | > 25 µM
20 | C=CCn1c(-c2ccc(Cl)cc2)cs\c1=N/N=C/C=C/c1cccs1 | > 25 µM
21 | C=CCn1c(-c2ccccc2)cs\c1=N/N=C/C=C/c1ccccc1 | > 25 µM
22 | C(=N\N=c1/scc(-c2ccccc2)n1-c1ccccc1)/c1ccccc1 | > 25 µM
23 | C=CCNC(=S)N/N=C/c1ccc(O)cc1 | > 25 µM
24 | C=CCN(C(C)=O)C1=NN(C(C)=O)C(/C=C/c2ccco2)S1 (configuration not stated) | > 25 µM
25 | C=CCn1c(-c2ccccc2)cs/c1=N\N=C\c1ccc(S(=O)(=O)O)o1 | > 25 µM
26 | CC(=O)N(C1=NN(C(C)=O)C(c2cccs2)S1)c1ccccc1 (configuration not stated) | > 25 µM
27 | C=CCNC(=S)N/N=C/c1ccc2c(c1)OCO2 | > 25 µM
28 | C=CCNC(=S)N/N=C/c1ccsc1 | > 25 µM
29 | C=CCn1c(-c2ccccc2)cs/c1=N/N=C/c1cccs1 | > 25 µM
30 | C=CCn1c(C)cs/c1=N\N=C\c1ccco1 | > 25 µM

Next, values leading:

Row | IC50 | Structure (SMILES)
31 | > 25 µM | C=CCNC(=S)N/N=C/c1cncc(Br)c1
32 | > 25 µM | C=CCN1C(=O)CS\C1=N/N=C/C=C/c1ccco1
33 | 5 µM | C(=C\c1ccco1)/C=N/N=c1/scc(-c2ccccc2)n1-c1ccccc1
34 | > 25 µM | O=C1CS/C(=N\N=C\c2ccc([N+](=O)[O-])s2)N1
35 | > 25 µM | C=CCn1c(-c2ccc3ccccc3c2)cs\c1=N/N=C/C=C/c1cccs1
36 | 17 µM | C=CCNC(=S)N/N=C/c1ccnc2ccccc12
37 | 15 µM | C=CCn1c(-c2ccc(Cl)cc2)cs/c1=N\N=C\c1ccc2c(c1)[n+]([O-])c(C)c(C)[n+]2[O-]
38 | 11 µM | C=CCNC(=S)N/N=C/c1ccc(Cl)cc1
39 | 10 µM | C=CCNC(=S)N/N=C/c1ccc(SC)cc1
40 | 11 µM | S=C(N/N=C/C=C/c1ccco1)Nc1ccccc1
41 | 20 µM | C=CCn1c(-c2ccccc2)cs/c1=N/N=C/c1ccc([N+](=O)[O-])s1
42 | 6.6 µM | C=CCNC(=S)N/N=C/C=C/c1ccccc1
43 | 25 µM | Cc1cs/c(=N/N=C/C=C/c2ccco2)n1-c1ccccc1
44 | 25 µM | N/C(S)=N/N=C/c1ccc([N+](=O)[O-])s1
45 | 19 µM | S=C(N/N=C/c1ccccc1)Nc1ccccc1
46 | 14.6 µM | C=CCn1c(-c2ccc(Cl)cc2)cs/c1=N\N=C\c1ccsc1
47 | 5.4 µM | C=CCNC(=S)N/N=C/c1ccc2ccccc2c1
